Experimental findings from ChEMBL document CHEMBL1149040, “Two new macrolide sesquiterpene pyridine alkaloids from Maytenus emarginata: emarginatine G and the cytotoxic emarginatine F” (1994) are described below.

What all share (type): functional
Holding throughout (details): read-out: ED50 (the source's name)

Experiment [1] concerns TE-671. Nature of the experiment: Cytotoxicity against human TE671 cells. The method in brief:
(§1)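 In vitro cytotoxicity against a tumor-cell panel. Panel: KB (nasopharyngeal carcinoma), A-549 (human lung carcinoma), HCT-8 (human colon adenocarcinoma), RPMI-7951 (human melanoma), TE-671 (human medulloblastoma) and P-388 (murine leukemia). The procedure follows published protocols.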

In experiment [2] the test system is KB. Nature of the experiment: Cytotoxicity against human KB cells. The method in brief:
as §1

The test system of experiment [3] is P388. Nature of the experiment: Cytotoxicity against mouse P388 cells. In a few lines: as §1
Experiment [4] concerns A549. As to the kind of experiment: Cytotoxicity against human A549 cells. The method in brief: as §1
Experiment [5] concerns RPMI-7951. As to the kind of experiment: Cytotoxicity against human RPMI7951 cells. The method in brief:
as §1

In experiment [6] the test system is HCT-8. As to the kind of experiment: Cytotoxicity against human HCT8 cells. In a few lines: as §1

Converted amounts (≈) assume the structure as drawn.

For `CC(=O)OC[C@]12[C@H](OC(C)=O)[C@@H](O)[C@@H]3[C@@H](OC(C)=O)[C@@]14O[C@@]3(C)COC(=O)c1cccnc1[C@H](C)[C@H](C)C(=O)O[C@@H]([C@H](OC(=O)c1ccc(=O)n(C)c1)[C@@H]2OC(=O)c1ccccc1)[C@@]4(C)O` [EMARGINATINE F], the EC50 is 0.21 µg/mL (≈ 0.229 µM) in experiment [1]; 0.51 µg/mL (≈ 0.555 µM) in experiment [2]; 0.69 µg/mL (≈ 0.751 µM) in experiment [3]; 5.5 µg/mL (≈ 5.99 µM) in experiment [4]; < 0.1 µg/mL in experiment [5]; 1.29 µg/mL (≈ 1.4 µM) in experiment [6].
As for `C/C=C(\C)C(=O)O[C@H]1[C@@H](OC(=O)c2ccc(=O)n(C)c2)[C@@H]2OC(=O)[C@@H](C)[C@@H](C)c3ncccc3C(=O)OC[C@]3(C)O[C@@]4([C@H](OC(C)=O)[C@H]3[C@@H](OC(C)=O)[C@@H](OC(C)=O)[C@]14COC(C)=O)[C@]2(C)O` [EMARGINATINE G], the EC50 in experiment [1], in experiment [2], in experiment [3], in experiment [4], in experiment [5] and in experiment [6] was > 10 µg/mL throughout.
